The subject of series [1] is human cytomegalovirus (HCMV), strain Davis. In kind it is cell-based. The following applies: Human betaherpesvirus 5, HEL, read-out: Antiviral activity, EC50, Davis. Summed up: (§1)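 HEL (human embryonic lung) cell cultures infected with HCMV strain AD-169 or Davis. Antiviral activity scored as inhibition of virus-induced cytopathic effect or of plaque formation.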
In series [2] the test system is HCMV (strains AD-169 and Davis). In words: Anti-HCMV activity in HEL cells, text statements not split by strain. The class given is cell-based, human cytomegalovirus. The following applies: qualitative statement. An outline of the steps:
as §1

Series [3] is described as follows: Cytostatic activity, cell growth. In kind it is cell-based. The following applies: human, human embryonic lung (HEL) cells. An outline of the steps:
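Cytostatic assay in HEL cells. Value is the cytotoxic concentration needed to reduce cell growth by 50%.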

pEC50: −log10 of the molar value.

A word on the pEC50: it is −log10 of the EC50, conventionally taken in molar units. What is called CC50 is the concentration that lowers cell viability or growth by half. Low readings indicate greater toxicity to the cells, high ones lower toxicity to the cells.

In the case of `O=c1c2ccccc2n(CCCCCOc2ccc(Br)cc2)c(=O)n1Cc1cccc2ccccc12` [Compound 24, 1-[5-(4-bromophenoxy)pentyl]-3-(naphthalen-1-ylmethyl)quinazolin-2,4(1H,3H)-dione], in series [1], the pEC50 was less than 4.00. Besides, the “Anti-HCMV activity in words” value in series [2] was “inactive”.
With `Nc1ccn(C[C@@H](CO)OCP(=O)(O)O)c(=O)n1` [Cidofovir, cidofovir], the pEC50 in series [1] was 5.83. In addition, the CC50 in series [3] is greater than 300 µM.
With `O=c1ccn(Cc2cccc3ccccc23)c(=O)n1CCCCCOc1ccc(Br)cc1` [Compound 27, 3-[5-(4-Bromophenoxy)pentyl]-1-(naphthalen-1-ylmethyl)uracil], the pEC50 in series [1] was 4.35. In addition, the “Anti-HCMV activity in words” value in series [2] is given as “more than one order of magnitude less active”.
As for `Nc1nc(O)c2ncn(COC(CO)CO)c2n1` [Ganciclovir, ganciclovir], the pEC50 in series [1] is 5.04. The molecule further came in with a CC50 in series [3] greater than 350 µM.

Values taken from article PMC9926436 (Doklady. Biochemistry and Biophysics, 2023).
